Measurements from ChEMBL document CHEMBL1155262, “A new class of anticonvulsants possessing 6 Hz activity: 3,4-dialkyloxy thiophene bishydrazones” (Eur J Med Chem, 2009).
Active and inactive are the calls of the source. No cut-off for these calls is given here.

Assays:
Mus musculus [1] = experiment: Anticonvulsant activity in mouse CF1 albino assessed as inhibition of minimal electric shock-induced seizure at 100 mg/kg, ip after 0.5 hrs; type: functional, organism-based; parameters: dose 100 mg/kg
Summary of the method: (§1)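 6 Hz psychomotor seizure model in male CF-1 albino mice dosed i.p. Four mice per time point (0.25, 0.5, 1, 2, 4 h) received corneal-electrode current of 32 mA for 3 s. Untreated mice show a minimal clonic phase followed by stereotyped automatistic behaviour. Results given as number protected out of 4.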

Mus musculus [2] = experiment: Anticonvulsant activity in mouse CF1 albino assessed as inhibition of minimal electric shock-induced seizure at 100 mg/kg, ip after 4 hrs; type: functional, organism-based; parameters: dose 100 mg/kg; summary of the method: as §1
Mus musculus [3] = experiment: Anticonvulsant activity in mouse CF1 albino assessed as inhibition of minimal electric shock-induced seizure at 100 mg/kg, ip after 2 hrs; type: functional, organism-based; parameters: dose 100 mg/kg; summary of the method: as §1
Mus musculus [4] = experiment: Anticonvulsant activity in mouse CF1 albino assessed as inhibition of minimal electric shock-induced seizure at 100 mg/kg, ip after 1 hr; type: functional, organism-based; parameters: dose 100 mg/kg; summary of the method: as §1
Mus musculus [5] = experiment: Neurotoxicity against ip dosed mouse CF1 albino assessed as minimal motor impairment after 0.5 hrs by rotord test; type: toxicity, organism-based; conditions: in vivo
Summary of the method: (§2)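 Rotorod minimal motor impairment in male CF-1 albino mice (18–25 g) after i.p. dosing at 30, 100 or 300 mg/kg in 0.5% methyl cellulose/water or PEG 200. Mice placed on a rod rotating at 6 rpm at 0.5 or 4 h. Value is minimum dose causing impairment in at least one mouse.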

Mus musculus [6] = experiment: Anticonvulsant activity in mouse CF1 albino assessed as inhibition of maximal electric shock-induced seizure at 300 mg/kg, ip after 4 hrs; type: functional, organism-based; parameters: dose 300 mg/kg
Summary of the method: (§3)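 Male CF-1 albino mice (18–25 g); compound suspended in 0.5% methyl cellulose/water or PEG 200, given i.p. at 30, 100 and 300 mg/kg (0.01 mL/g). Tested 0.5 or 4 h after dosing. Protection = abolition of hind limb tonic extensor component of MES seizure.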

Mus musculus [7] = experiment: Anticonvulsant activity in mouse CF1 albino assessed as inhibition of subcutaneous metrazole-induced seizure at 300 mg/kg, ip after 4 hrs; type: functional, organism-based; parameters: dose 300 mg/kg
Mus musculus [8] = experiment: Anticonvulsant activity in mouse CF1 albino assessed as inhibition of subcutaneous metrazole-induced seizure at 300 mg/kg, ip after 0.5 hrs; type: functional, organism-based; parameters: dose 300 mg/kg
Mus musculus [9] = experiment: Neurotoxicity against mouse CF1 albino assessed as minimal motor impairment at 300 mg/kg, ip after 4 hrs by rotord test; type: toxicity, organism-based; parameters: dose 300 mg/kg, route intraperitoneal; conditions: in vivo; summary of the method: as §2
Mus musculus [10] = experiment: Anticonvulsant activity in mouse CF1 albino assessed as inhibition of maximal electric shock-induced seizure at 300 mg/kg, ip after 0.5 hrs; type: functional, organism-based; parameters: dose 300 mg/kg; summary of the method: as §3
Mus musculus [11] = experiment: Anticonvulsant activity in mouse CF1 albino assessed as inhibition of minimal electric shock-induced seizure at 50 mg/kg, ip after 0.25 hrs; type: functional, organism-based; parameters: dose 50 mg/kg; summary of the method: as §1
Mus musculus [12] = experiment: Anticonvulsant activity in mouse CF1 albino assessed as inhibition of minimal electric shock-induced seizure at 50 mg/kg, ip after 2 hrs; type: functional, organism-based; parameters: dose 50 mg/kg; summary of the method: as §1
Mus musculus [13] = experiment: Anticonvulsant activity in mouse CF1 albino assessed as inhibition of minimal electric shock-induced seizure at 50 mg/kg, ip after 1 hr; type: functional, organism-based; parameters: dose 50 mg/kg; summary of the method: as §1
Mus musculus [14] = experiment: Anticonvulsant activity in mouse CF1 albino assessed as inhibition of minimal electric shock-induced seizure at 50 mg/kg, ip after 4 hrs; type: functional, organism-based; parameters: dose 50 mg/kg; summary of the method: as §1
Mus musculus [15] = experiment: Anticonvulsant activity in mouse CF1 albino assessed as inhibition of minimal electric shock-induced seizure at 50 mg/kg, ip after 0.5 hrs; type: functional, organism-based; parameters: dose 50 mg/kg; summary of the method: as §1
Mus musculus [16] = experiment: Neurotoxicity against ip dosed mouse CF1 albino assessed as minimal motor impairment after 4 hrs by rotord test; type: toxicity, organism-based; conditions: in vivo; summary of the method: as §2
Mus musculus [17] = experiment: Neurotoxicity against mouse CF1 albino assessed as minimal motor impairment at 300 mg/kg, ip after 0.5 hrs by rotord test; type: toxicity, organism-based; parameters: dose 300 mg/kg, route intraperitoneal; conditions: in vivo; summary of the method: as §2
Mus musculus [18] = experiment: Anticonvulsant activity in ip dosed mouse CF1 albino assessed as inhibition of subcutaneous metrazole-induced seizure after 0.5 hrs; type: functional
Mus musculus [19] = experiment: Anticonvulsant activity in ip dosed mouse CF1 albino assessed as inhibition of subcutaneous metrazole-induced seizure after 4 hrs; type: functional
Mus musculus [20] = experiment: Anticonvulsant activity in mouse CF1 albino assessed as inhibition of minimal electric shock-induced seizure at 100 mg/kg, ip after 0.25 hrs; type: functional, organism-based; parameters: dose 100 mg/kg; summary of the method: as §1

SMILES | Activity (Mus musculus [5]) [mg/kg] | Activity (Mus musculus [6]) | Activity (Mus musculus [7]) | Activity (Mus musculus [8]) | Activity (Mus musculus [9]) | Activity (Mus musculus [10]) | also measured
CCCOc1c(C(=O)N/N=C/c2cccnc2N)sc(C(=O)N/N=C/c2cccnc2N)c1OCCC |  |  |  |  |  |  | Activity (Mus musculus [1]): inactive; Activity (Mus musculus [2]): inactive; Activity (Mus musculus [3]): inactive; Activity (Mus musculus [4]): inactive
COc1cc(/C=N/NC(=O)c2sc(C(=O)N/N=C/c3cc(OC)c(OC)c(OC)c3)c3c2OCCO3)cc(OC)c1OC | 300 | inactive | inactive | inactive | Not Active | inactive | 
CCCCCCCOc1c(C(=O)N/N=C/c2ccc3c(c2)c2ccccc2n3CC)sc(C(=O)N/N=C/c2ccc3c(c2)c2ccccc2n3CC)c1OCCCCCCC |  |  |  |  |  |  | Activity (Mus musculus [11]): inactive; Activity (Mus musculus [12]): inactive; Activity (Mus musculus [13]): inactive; Activity (Mus musculus [14]): inactive; Activity (Mus musculus [15]): inactive
CCCOc1c(C(=O)N/N=C/c2ccc(C(=O)O)cc2)sc(C(=O)N/N=C/c2ccc(C(=O)O)cc2)c1OCCC | 100 | inactive | inactive | inactive | Not Active | inactive | 
CCCOc1c(C(=O)N/N=C/c2cc([N+](=O)[O-])ccc2Br)sc(C(=O)N/N=C/c2cc([N+](=O)[O-])ccc2Br)c1OCCC | 300 | inactive | inactive | inactive | Not Active | inactive | 
CCCOc1c(C(=O)N/N=C/c2ccc(N(C)C)cc2)sc(C(=O)N/N=C/c2ccc(N(C)C)cc2)c1OCCC | 100 | inactive | inactive | inactive |  | inactive | Activity (Mus musculus [16]): 300 mg/kg
O=C(N/N=C/c1ccc2c(c1)Cc1ccccc1-2)c1sc(C(=O)N/N=C/c2ccc3c(c2)Cc2ccccc2-3)c2c1OCCO2 |  | inactive | inactive |  | Not Active | inactive | Activity (Mus musculus [17]): Not Active; Activity (Mus musculus [18]): 300 mg/kg
CCCOc1c(C(=O)NN)sc(C(=O)NN)c1OCCC | 100 | inactive | inactive | inactive | Not Active | inactive | 
CCCOc1c(C(=O)N/N=C(/C)c2ccc(Br)s2)sc(C(=O)N/N=C(/C)c2ccc(Br)s2)c1OCCC |  |  |  |  |  |  | Activity (Mus musculus [1]): inactive
CCCOc1c(C(=O)N/N=C(/C)c2cc(Cl)sc2Cl)sc(C(=O)N/N=C(/C)c2cc(Cl)sc2Cl)c1OCCC | 300 | inactive |  | inactive | Not Active | inactive | Activity (Mus musculus [19]): 300 mg/kg
CCCOc1c(C(=O)N/N=C(/C)c2ccsc2Br)sc(C(=O)N/N=C(/C)c2ccsc2Br)c1OCCC |  |  |  |  |  |  | Activity (Mus musculus [2]): inactive; Activity (Mus musculus [3]): inactive; Activity (Mus musculus [20]): inactive
CCCCCCCOc1c(C(=O)N/N=C2/C(=O)Nc3ccccc32)sc(C(=O)N/N=C2/C(=O)Nc3ccccc32)c1OCCCCCCC |  |  |  |  |  |  | Activity (Mus musculus [20]): inactive; Activity (Mus musculus [4]): inactive
